Results reported in the RNAGym collection of RNA variant scans (doi:10.1126/science.aae0568).
This sample holds only a part of the variants without activity.

B1: tRNA (parent)
chain: GUUCCGUUGGCGUAAUGGUAACGCGUCUCCCUCCUAAGGAGAAGACUGCGGGUUCGAGUCCCGUACGGAACG

Variants of: B1
Experiment: yeast fitness relative to wild type (ratio to wild type); higher = fitter; tRNA-Arg(CCU), competitive growth, 37 C, YPD
How it was run: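 For this measurement, the tRNA-Arg(CCU) gene was varied by chemical synthesis at a 3% per-site mutation rate across 69 sites, and each variant was placed at the native genomic locus in Saccharomyces cerevisiae. The pooled strains went through a 24-hour competition in YPD at 37°C in six parallel replicates, with amplicons from start and end populations read by 100-nucleotide paired-end sequencing. Darwinian fitness relative to wild type followed from the change in each genotype's frequency. Genotypes needed ≥ 100 starting reads, and estimates < 0.5 were set to 0.5.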

| Variant | yeast fitness |
| --- | --- |
| G12C A70C | 0.833 |
| G12C A70G | 0.845 |
| G12C A15G C34A G63C A70C | 0.641 |
| G12C A37C | 0.648 |
| G12A U28G C33G A69U | ≤ 0.5 |
| G12C A20C C34G U54G | ≤ 0.5 |
| G12C A20U A45U G50A G51A | ≤ 0.5 |
| G12C A42G U54G | ≤ 0.5 |
| G12A U26C C62U | 0.579 |
| G12C A20C C30U C31G | ≤ 0.5 |
| G12C A15U C49U | ≤ 0.5 |
| G12A U19G U35C A40U G52C U64C | ≤ 0.5 |
| G12A G39C G67A | ≤ 0.5 |
| G12A U16A A45U | 0.629 |
| G12C A20U A36G C46A U54A A70U | ≤ 0.5 |
| G12A U13C C22A U26C U47A U54G | ≤ 0.5 |
| G12C A14G A15C G41A A42C G50C A70G | ≤ 0.5 |
| G12C A20C C24A A36C G48C | ≤ 0.5 |
| G12C A14G G25A G41C C61U A70G | ≤ 0.5 |
| G12C A14G G18A C33G | ≤ 0.5 |
| G12A U13A A14G G38C | ≤ 0.5 |
| G12A G50C C66U | ≤ 0.5 |
| G12A U28A U54C G63A A70G | ≤ 0.5 |
| G12A G44C C49G | 0.799 |

| Variant | yeast fitness |
| --- | --- |
| G12C A15C U19A C34U C49G A69U | ≤ 0.5 |
| G12C A14C C24U A45U G58A A65G | ≤ 0.5 |
| G12A G44A | 0.935 |
| G12A G44C | 0.727 |
| G12A U19C A21U A69C | 0.653 |
| G12A U13C G44C | 0.554 |
| G12A U26C U47C A57C | ≤ 0.5 |
| G12A U35A | 0.706 |
| G12C A14C A15G A37C A57U | 0.682 |
| G12C A15C A20U G41A | ≤ 0.5 |
| G12C A14U A20U G23A G68A | ≤ 0.5 |
| G12A U28G C30U A36C | ≤ 0.5 |
| G12C A15G A37U A40G U54C C66G | 0.538 |
| G12C A14C U26C A40U G41A A42C | ≤ 0.5 |
| G12C A21C U26C U28C C46G C55U | ≤ 0.5 |
| G12A G44C G67A | 0.513 |
| G12C A45U | 0.978 |
| G12C A45G | 0.684 |
| G12C A20U G25A A36G | ≤ 0.5 |
| G12C A40G A70G | 0.567 |
| G12C A42G U47C | 0.634 |
| G12A G48A C66U G67A | ≤ 0.5 |
| G12A U19C U28C C55G | ≤ 0.5 |
| G12C A57G | 0.974 |

| Variant | yeast fitness |
| --- | --- |
| G12C A57U | 0.663 |
| G12A U47C | 0.905 |
| G12C A20U C30U G38A C55U C66U | ≤ 0.5 |
| G12A G52A U59C | ≤ 0.5 |
| G12A U35C A37C C62U A65C | ≤ 0.5 |
| G12A U53G G58C C61A | ≤ 0.5 |
| G12C A40C C46U C49A U64A | ≤ 0.5 |
| G12C A69G | 0.82 |
| G12C A69U | 0.935 |
| G12C A14U C27G A45U C46G G56A | ≤ 0.5 |
| G12A U32C A42C G44C A69C | ≤ 0.5 |
| G12A U19A C29G A43U C55U | ≤ 0.5 |
| G12C A43G G51C U59C C62G A70U | ≤ 0.5 |
| G12A U28G A36G | ≤ 0.5 |
| G12A U28C A37C A43C C49G | 0.548 |
| G12A U32G C33U C55G A70G | ≤ 0.5 |
| G12A U53A | 0.62 |
| G12C A14G A15C G52C | ≤ 0.5 |
| G12A U47C A69U | 0.757 |
| G12C A14G C33G G44C | ≤ 0.5 |
| G12A G41C | 0.864 |
| G12A G41A | 0.889 |
| G12A U19C C34G | 0.544 |
| G12A G67A | 0.857 |

| Variant | yeast fitness |
| --- | --- |
| G12C A21G G58C | 0.892 |
| G12A G44U G68C | ≤ 0.5 |
| G12C A43U U54C | ≤ 0.5 |
| G12A U19A C24U | 0.73 |
| G12C A37G G38A U47A | ≤ 0.5 |
| G12A U13C A15G U64C | 0.738 |
| G12A U19G U35C A40U A42G | ≤ 0.5 |
| G12A U32G C33U A45U C55U | ≤ 0.5 |
| G12C A15G G44C A57U | 0.69 |
| G12C A14C A15G A37C | 0.606 |
| G12A U35A G58A C66G G68A | ≤ 0.5 |
| G12A U16A C27G | ≤ 0.5 |
| G12C A42U C46U C55G | ≤ 0.5 |
| G12A U13C A15U | 0.507 |
| G12C A42G | 0.902 |
| G12A U19A A20U A36U | ≤ 0.5 |
| G12C A14G C27U C33A A45C U54A | ≤ 0.5 |
| G12A G63A G67A | ≤ 0.5 |
| G12A U32C U35A G58A G68A | ≤ 0.5 |
| G12C A21C | 0.638 |
| G12C A14U C61G U64C | ≤ 0.5 |
| G12A U16C C27A | ≤ 0.5 |
| G12C A15C A20U G38C G50C | ≤ 0.5 |
| G12C A37U G38A C55G | ≤ 0.5 |

| Variant | yeast fitness |
| --- | --- |
| G12A G44A G67C | 0.62 |
| G12A G68A | 0.771 |
| G12A G58A | 0.924 |
| G12A U28G C30U C61A A69U | 0.679 |
| G12A U26A A70U | 0.523 |
| G12C | 0.98 |
| G12A G44A C66U | 0.697 |
| G12C A37G U54A A65C | ≤ 0.5 |
| G12A U16A A40G A57C C60A C62U | 0.69 |
| G12A U13G G23C C24G C29G A36C | ≤ 0.5 |
| G12A U13A G41C A45C | 0.546 |
| G12C A15C U19A C34U C49A | ≤ 0.5 |
| G12A U13A A14G A21G C33U C62G | ≤ 0.5 |
| G12A G58U A70G | 0.538 |
| G12C A20U A36G C46A U54A G67C | ≤ 0.5 |
| G12C A20U C24U G51A G68C | ≤ 0.5 |
| G12C A45G U47C | 0.502 |
| G12C A14U A20U G23A G44A A57G A70U | 0.575 |
| G12A U19C A42U G48C C55U | 0.593 |
| G12C A37U G44C | 0.538 |
| G12C A20U G25A U59A | ≤ 0.5 |
| G12A U16G | 0.815 |
| G12A U16C | 0.981 |
| G12A U19A G52C | ≤ 0.5 |

| Variant | yeast fitness |
| --- | --- |
| G12C A20U C31A A65G | ≤ 0.5 |
| G12C A36C A40U C66U A69U | ≤ 0.5 |
| G12A G50C U64C | 0.692 |
| G12C A21G U26C C31U | ≤ 0.5 |
| G12A G48C G67C | ≤ 0.5 |
| G12A U64A | 0.849 |
| G12A U35A G51C | ≤ 0.5 |
| G12A G51A A65G | ≤ 0.5 |
| G12C A20U C33U A37U A57U | ≤ 0.5 |
| G12A U54G A65U G67A | ≤ 0.5 |
| G12A U26C | 0.878 |
| G12A U26A | 0.941 |
| G12A G50A | 1.01 |
| G12C A21U A42U | 0.611 |
| G12C A20U G25A | ≤ 0.5 |
| G12C A45G A65G | 0.548 |
| G12A U19C C31G | ≤ 0.5 |
| G12C A40U C49G G50A | ≤ 0.5 |
| G12A U26C G58A | 0.675 |
| G12C A15C A20U U53A U59G | ≤ 0.5 |
| G12C A14C | 0.731 |
| G12C A15G C24U A43G | 0.522 |
| G12A U32A C46A C66U | ≤ 0.5 |
| G12A G41C C60G A70U | ≤ 0.5 |

| Variant | yeast fitness |
| --- | --- |
| G12A U32C | 0.914 |
| G12C A15C U19A C34U C49A G67A | 0.547 |
| G12A U28C C31U G52A G56C | ≤ 0.5 |
| G12A U47C A57C | 0.579 |
| G12C A15C | 0.67 |
| G12C A20C A36G | 0.581 |
| G12A U28A C55G | ≤ 0.5 |
| G12A G50C G68C | 0.522 |
| G12A U47G U53A | ≤ 0.5 |
| G12C A65U A70U | 0.606 |
| G12C A40G G50C C62U | 0.756 |
| G12A U28C A40C G48A | 0.61 |
| G12A U19C G23A U32C A43C | ≤ 0.5 |
| G12A G48C G68C A70U | ≤ 0.5 |
| G12A G50A C60A | ≤ 0.5 |
| G12A U13C A42U | 0.561 |
| G12C A20U C30U A65G A69C | ≤ 0.5 |
| G12A U13G A69C | 0.598 |
| G12C A20C C31G G51C | ≤ 0.5 |
| G12C A20U C22G G50A C61A | 0.567 |
| G12A G56C | 0.764 |
| G12C A45U G58C A65U A70U | ≤ 0.5 |
| G12C A65U G68U | 0.653 |
